Data on one compound can be found in ChEMBL document CHEMBL4613273, “Discovery of Aryl Formyl Piperidine Derivatives as Potent, Reversible, and Selective Monoacylglycerol Lipase Inhibitors” (J Med Chem, 2020).

Activity calls are given as the source filed them. No cut-off for these calls is given here. Bounds are passed on as bounds.

A short description of data set [1]: Bioavailability (0 to t) in Sprague-Dawley rat plasma at 10 mg/kg, ig measured over 1 to 300 mins post dose by LC-MS/MS analysis. The settings on record: po. It counts as ADME, organism-based.
For the next data set, the target named is T1, Monoglyceride lipase (Homo sapiens, UniProt Q99685).
T1 sequence (Q99685 whole entry): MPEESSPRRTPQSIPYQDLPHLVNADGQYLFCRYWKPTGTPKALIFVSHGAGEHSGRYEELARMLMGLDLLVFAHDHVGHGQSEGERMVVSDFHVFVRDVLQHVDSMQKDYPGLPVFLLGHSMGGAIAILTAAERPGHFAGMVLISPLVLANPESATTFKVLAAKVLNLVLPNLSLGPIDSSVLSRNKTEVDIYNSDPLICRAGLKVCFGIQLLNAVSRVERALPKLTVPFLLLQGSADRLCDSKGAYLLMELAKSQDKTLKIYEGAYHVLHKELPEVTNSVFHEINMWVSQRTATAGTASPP
In words: Competitive inhibition of human recombinant MAGL at 31.25 nM to 125 nM pre-incubated for 5 mins before MAGL substrate addition and further incubated for 10 mins. The gist of the method:
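Mode of inhibition was assessed from Michaelis–Menten kinetics run at several inhibitor concentrations. Enzyme activity was plotted against substrate concentration and fitted to a mixed-model inhibition (competitive, uncompetitive and noncompetitive terms), giving Vmax, Km and α.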

Data set [2] can be described thus: AUC (0 to infinity) in Sprague-Dawley rat brain at 10 mg/kg, ig measured over 5 to 720 mins post dose by LC-MS/MS analysis. The settings on record: in vivo.
Data set [3] has as its target T2, Cannabinoid receptor 2 (Homo sapiens, UniProt P34972). In words: Inhibition of CB2 receptor (unknown origin) expressed in Flpin-CHO cells at 10 uM incubated for 10 mins by Eu-cAMP tracer based cAMP accumulation assay relative to control. For orientation: cAMP levels reflect the balance of adenylyl cyclase and phosphodiesterase activity.
Data set [4] is described as follows: Half life in Sprague-Dawley rat plasma at 10 mg/kg, ig measured over 1 to 300 mins post dose by LC-MS/MS analysis. The class given is ADME, organism-based. The settings on record: po.
A short description of data set [5]: Cmax in Sprague-Dawley rat plasma at 10 mg/kg, ig measured over 1 to 300 mins post dose by LC-MS/MS analysis. The settings on record: po. The arrangement: dose 10 mg/kg, route […]. It counts as ADME, organism-based.
Data set [6] is described as follows: Growth inhibition of mouse L929 cells at 20 uM incubated for 24 to 72 hrs relative to control. It counts as cell-based. As to conditions: read-out: GI. In outline:
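Mouse fibroblast L929 cells were exposed to the compound, including 20 μM, for 24, 48 and 72 h. Growth inhibition was read against control, from 3 independent experiments.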

Data set [7] in a line: AUC (0 to t) in Sprague-Dawley rat plasma at 10 mg/kg, ig measured over 1 to 300 mins post dose by LC-MS/MS analysis. It counts as ADME, organism-based. The settings on record: in vivo, po.
Data set [8] concerns the target T3, Monoglyceride lipase (Homo sapiens) (UniProt Q99685).
T3 sequence (whole entry): T1 sequence (Q99685 whole entry)
In words: Reversible inhibition of human recombinant MAGL pre-incubated for up to 60 mins before MAGL substrate addition and further incubated for 10 mins. The gist of the method:
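The inhibitor was preincubated with MAGL for 0, 30 or 60 min before substrate was added to start the reaction. IC50 (nM) was determined at each preincubation time, from 3 independent experiments.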

Data set [9] can be described thus: Stability in mouse liver microsomes assessed as parent compound remaining level at 100 uM pre-incubated for 5 mins before NADPH addition and measured after 60 mins by UPLC-MS/MS analysis. It counts as ADME, Microsome. The settings on record: read-out: Stability. The gist of the method: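 Liver microsomes from human, mouse and rat were incubated with the compound. Remaining parent compound was followed at several time points up to 60 min and expressed as percent remaining.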
For orientation: Microsomes from liver hold many membrane-bound enzymes, among them those of drug oxidation.

Data set [10] has as its system Mus musculus. In words: Antidepressant activity in ICR mouse model of reserpine-induced depression assessed as reduction in eyelid closure at 4 to 16 mg/kg, sc for 6 days followed by reserpine injection 2 hrs after last compound dose and measured after 2 hrs. It counts as functional, organism-based. In outline:
(§1)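 In mice, depression was induced with reserpine 4 mg/kg, and the compound was given s.c. at 4, 8 or 16 mg/kg. Controls received phosphate buffer alone. Awakening, finger contact, fear, head touch, autonomous movement, straight and eyelid closure were scored. Data are mean ± SD of 3 independent experiments.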

In data set [11] the target is T3, Monoglyceride lipase (Homo sapiens). In words: Reversible inhibition of human recombinant MAGL at 1 uM pre-incubated for 5 mins before MAGL substrate 4-NPA addition followed by 10 fold dilution and measured after 10 mins. The gist of the method: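 Human MAGL was preincubated with 1 μM inhibitor and then diluted 10-fold to a final 0.1 μM. Percent inhibition after dilution was compared with direct 1 μM and 0.1 μM samples to judge reversibility.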

The target of data set [12] is T2, Cannabinoid receptor 2. In words: Inhibition of CB2 receptor (unknown origin) expressed in Flpin-CHO cells incubated for 10 mins by Eu-cAMP tracer based cAMP accumulation assay. The class given is functional, cell-based.
Data set [13] is described as follows: AUC (0 to t) in Sprague-Dawley rat plasma at 10 mg/kg, iv measured over 1 to 300 mins post dose by LC-MS/MS analysis. The class given is ADME, organism-based. As to conditions: in vivo.
Data set [14] has as its system Mus musculus. In words: Antidepressant activity in ICR mouse model of reserpine-induced depression assessed as reduction in straight scores at 4 to 16 mg/kg, sc for 6 days followed by reserpine injection 2 hrs after last compound dose and measured after 2 hrs. It counts as functional, organism-based. In outline: as §1
The target of the next data set is Cannabinoid receptor 1 (Homo sapiens, UniProt P21554). In words: Inhibition of CB1 receptor (unknown origin) expressed in Flpin-CHO cells at 10 uM incubated for 10 mins by Eu-cAMP tracer based cAMP accumulation assay relative to control.
Sequence of Cannabinoid receptor 1 (P21554 whole entry): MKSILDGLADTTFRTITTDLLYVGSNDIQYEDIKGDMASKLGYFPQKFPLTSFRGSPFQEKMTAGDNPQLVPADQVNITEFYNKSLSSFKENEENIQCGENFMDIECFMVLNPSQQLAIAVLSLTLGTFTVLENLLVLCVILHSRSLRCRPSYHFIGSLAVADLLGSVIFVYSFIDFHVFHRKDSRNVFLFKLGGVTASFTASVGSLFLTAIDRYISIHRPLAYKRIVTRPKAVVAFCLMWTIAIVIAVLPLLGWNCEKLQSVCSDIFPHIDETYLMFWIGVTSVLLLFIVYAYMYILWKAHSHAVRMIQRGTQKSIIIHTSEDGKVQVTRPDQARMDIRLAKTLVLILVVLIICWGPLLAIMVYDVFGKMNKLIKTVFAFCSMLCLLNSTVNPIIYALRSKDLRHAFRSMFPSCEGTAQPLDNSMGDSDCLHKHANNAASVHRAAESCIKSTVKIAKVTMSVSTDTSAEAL
Data set [15] can be described thus: Tmax in Sprague-Dawley rat brain at 10 mg/kg, ig measured over 5 to 720 mins post dose by LC-MS/MS analysis.
Data set [16] can be described thus: Bioavailability (0 to t) in Sprague-Dawley rat plasma at 10 mg/kg, ig measured over 1 to 300 mins post dose by LC-MS/MS analysis.
The target in data set [17] is T4, Fatty-acid amide hydrolase 1 (Homo sapiens, UniProt O00519).
T4 sequence (O00519 whole entry): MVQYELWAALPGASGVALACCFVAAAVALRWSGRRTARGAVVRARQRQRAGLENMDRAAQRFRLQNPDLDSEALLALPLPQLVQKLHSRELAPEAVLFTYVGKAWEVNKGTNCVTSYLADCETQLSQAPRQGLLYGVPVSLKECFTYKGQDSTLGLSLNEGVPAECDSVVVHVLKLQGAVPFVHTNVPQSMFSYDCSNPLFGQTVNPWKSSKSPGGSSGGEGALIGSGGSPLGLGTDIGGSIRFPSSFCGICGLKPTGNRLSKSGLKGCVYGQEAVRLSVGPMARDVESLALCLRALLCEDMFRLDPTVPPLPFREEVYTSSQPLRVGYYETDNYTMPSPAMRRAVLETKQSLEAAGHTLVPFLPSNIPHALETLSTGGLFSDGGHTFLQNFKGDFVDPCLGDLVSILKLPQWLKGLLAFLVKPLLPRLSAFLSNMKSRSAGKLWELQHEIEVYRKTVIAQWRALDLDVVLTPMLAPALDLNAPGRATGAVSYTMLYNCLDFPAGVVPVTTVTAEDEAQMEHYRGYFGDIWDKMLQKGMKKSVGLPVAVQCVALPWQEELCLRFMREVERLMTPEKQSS
In words: Inhibition of human recombinant FAAH pre-incubated for 5 mins before substrate addition and further incubated for 30 mins by fluorescence assay.

T2 sequence (P34972 whole entry): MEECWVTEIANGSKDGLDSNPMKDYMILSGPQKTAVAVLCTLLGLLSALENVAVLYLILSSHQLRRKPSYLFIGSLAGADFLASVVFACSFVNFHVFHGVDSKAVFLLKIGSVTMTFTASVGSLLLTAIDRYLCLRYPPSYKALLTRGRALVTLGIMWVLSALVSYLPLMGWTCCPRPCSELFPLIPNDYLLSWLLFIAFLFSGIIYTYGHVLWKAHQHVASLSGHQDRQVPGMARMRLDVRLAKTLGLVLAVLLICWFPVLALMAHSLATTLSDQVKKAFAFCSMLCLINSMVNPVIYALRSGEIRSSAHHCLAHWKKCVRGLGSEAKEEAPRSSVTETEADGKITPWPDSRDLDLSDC

As for `O=C(Nc1cccc(Cl)c1)C1CCN(C(=O)c2ccc3ccccc3c2)CC1`, the bioavailability in data set [1] and in data set [16] was 12.2% in each case. Moreover, the inhibitory constant (Ki) at Monoglyceride lipase is 0.0134 µM. Also, the AUC in data set [2] turned out to be 3720.04 µg·min/L. Also, the inhibition was 20.4% at Cannabinoid receptor 2 [3] and 29.7% against Cannabinoid receptor 1. Moreover, the half-life in data set [4] worked out at 4.96 h. Besides, in [5], the highest level (Cmax) was 83.1 ng/mL. Further, the inhibition at 20 µM in data set [6] came to 8.6%. Moreover, the results for the AUCt in data set [7] and in data set [13] were 9913.54 µg·min/L and 80893 µg·min/L, respectively. The inhibition entry in data set [8] and in data set [11] was “Active” throughout. Besides, in [9], the remaining at 1 h, 100 µM amounted to 57.9%. The outcome in the data set with Mus musculus [10] and in the data set on Mus musculus [14] was Active. Besides, the concentration for a half-maximal effect (EC50) at Cannabinoid receptor 2 [12] was more than 10 µM. The Tmax in data set [15] was 0.667 h. In data set [17], the IC50 is more than 100 µM.

One may read the bioavailability as the share of a dose that reaches the circulation, judged against a reference dose that is usually intravenous. Low values mean poor availability, high ones good availability. Broadly, the Ki is a dissociation constant, usually derived from enzyme kinetics or from competition with a known ligand. One may read the AUC as concentration integrated over time. Higher therefore signals high exposure. As a reminder, the half-life is how long it takes for the measured level to halve. Lower therefore signals fast loss. For orientation: Cmax means the maximum level reached in the sampled fluid or tissue. The term EC50 denotes the concentration at which the effect is half-maximal. One may read the Tmax as the time from dosing to the highest level. By IC50 is commonly meant the concentration at which inhibition is half-maximal.
